Entries after “also recorded” stand apart in the source; their conditions may differ. Where two headings read alike, the source gives them in different places.
How the values were obtained:
human TRPM2 = human TRPM2 (Homo sapiens, UniProt O94759); format: cell-based; conditions: for TRPM2 current amplitudes at fivefold higher concentration: fivefold higher concentrations
[1] = test system: TRPM2-overexpressing HEK293 cells; format: cell-based
TRPM2 = conditions: with preincubation; cited from earlier work
TRPV1 = TRPV1 (Rattus norvegicus, UniProt O35433); format: cell-based; conditions: 500 nM, 10 μM capsaicin
Outline: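 INS-1 cells were incubated with 500 nM test compound or none in standard external Ringer's solution before whole-cell patch clamp at 21–25 °C. Pipette: 140 mM Cs-glutamate, 8 NaCl, 1 MgCl2, 10 HEPES (pH 7.2), with Ca2+ left unbuffered. Ramps ran −100 to +100 mV over 50 ms at 0.5 Hz from a 0 mV holding potential. Amplitudes were taken at −80 mV.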

endogenous TRPM2 = endogenous TRPM2 (Rattus norvegicus, UniProt E9PTA2); format: cell-based
Outline: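 INS-1 cells (RPMI, 10% FBS) were held in standard external Ringer's (pH 7.2) containing the test compound. Whole-cell currents were recorded during the first 60 min, at 21–25 °C. Pipette: 140 mM Cs-glutamate, unbuffered Ca2+, ADPR 100 or 500 μM. Ramps ran −100 to +100 mV (50 ms, 0.5 Hz). Amplitudes at −80 mV and 50 s were expressed as percent inhibition of control and fitted for IC50 and Hill coefficient.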

endogenous TRPM4 = endogenous TRPM4 (Homo sapiens, UniProt Q8TD43); test: Whole-cell patch clamp of endogenous TRPM4-like currents in Jurkat T lymphocytes; format: cell-based; conditions: 500 nM
Outline: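 Jurkat T cells were incubated with 500 nM test compound or none in standard external solution before whole-cell recording. Recordings were made within the first 60 min of incubation. Pipette: Cs-glutamate-based solution with intracellular Ca2+ clamped to 2 μM. Ramps ran −100 to +100 mV (50 ms, 0.5 Hz) from 0 mV, at 21–25 °C. Currents were extracted at −80 mV.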

mouse TRPM7 = mouse TRPM7 (Mus musculus, UniProt Q923J1); test: Whole-cell patch clamp of TRPM7 currents in tetracycline-inducible HEK293 cells; format: cell-based; conditions: +80 mV, 200 s
Outline: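 Tetracycline-inducible HEK293 cells carrying FLAG-murine TRPM7 were induced with 1 μg/mL tetracycline 5–22 h beforehand. Cells were then incubated 15 min in culture medium with 100 nM, 500 nM or 2 μM test compound. Pipette: 140 mM K-glutamate with 10 mM BAPTA. Ramps ran −100 to +100 mV at 0.5 Hz, 21–25 °C. Amplitudes, not capacitance-corrected, were taken at +80 mV and 200 s, normalized, and fitted for IC50 and Hill coefficient.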

INS-1 cells = test: Appearance of INS-1 cells during exposure in patch-clamp sessions; format: cell-based, rat
Outline: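 Rat insulinoma INS-1 cells were grown at 37 °C, 5% CO2 in RPMI with 10% FBS. During whole-cell patch-clamp sessions at 21–25 °C, cells were held in standard external Ringer's solution with continual exposure to the test compound.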

CRAC (Orai1/STIM1) = CRAC (Orai1/STIM1) (Homo sapiens, UniProt Q96D31); format: cell-based; conditions: 2 μM, 30–60 min exposure
Outline: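 HEK293 cells stably expressing STIM1 were transiently transfected with CRACM1-pIRES2-EGFP and patched 24–48 h later, with EGFP identifying cotransfected cells. External solution contained 10 mM CaCl2 and 10 mM TEA-Cl (pH 7.2, 300 mOsm). Ramps ran −150 to +150 mV over 50 ms. Bath solution was control or supplemented with test compound. Current–voltage relationships were taken at 100 s.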

Chain of human TRPM2 (O94759 whole entry): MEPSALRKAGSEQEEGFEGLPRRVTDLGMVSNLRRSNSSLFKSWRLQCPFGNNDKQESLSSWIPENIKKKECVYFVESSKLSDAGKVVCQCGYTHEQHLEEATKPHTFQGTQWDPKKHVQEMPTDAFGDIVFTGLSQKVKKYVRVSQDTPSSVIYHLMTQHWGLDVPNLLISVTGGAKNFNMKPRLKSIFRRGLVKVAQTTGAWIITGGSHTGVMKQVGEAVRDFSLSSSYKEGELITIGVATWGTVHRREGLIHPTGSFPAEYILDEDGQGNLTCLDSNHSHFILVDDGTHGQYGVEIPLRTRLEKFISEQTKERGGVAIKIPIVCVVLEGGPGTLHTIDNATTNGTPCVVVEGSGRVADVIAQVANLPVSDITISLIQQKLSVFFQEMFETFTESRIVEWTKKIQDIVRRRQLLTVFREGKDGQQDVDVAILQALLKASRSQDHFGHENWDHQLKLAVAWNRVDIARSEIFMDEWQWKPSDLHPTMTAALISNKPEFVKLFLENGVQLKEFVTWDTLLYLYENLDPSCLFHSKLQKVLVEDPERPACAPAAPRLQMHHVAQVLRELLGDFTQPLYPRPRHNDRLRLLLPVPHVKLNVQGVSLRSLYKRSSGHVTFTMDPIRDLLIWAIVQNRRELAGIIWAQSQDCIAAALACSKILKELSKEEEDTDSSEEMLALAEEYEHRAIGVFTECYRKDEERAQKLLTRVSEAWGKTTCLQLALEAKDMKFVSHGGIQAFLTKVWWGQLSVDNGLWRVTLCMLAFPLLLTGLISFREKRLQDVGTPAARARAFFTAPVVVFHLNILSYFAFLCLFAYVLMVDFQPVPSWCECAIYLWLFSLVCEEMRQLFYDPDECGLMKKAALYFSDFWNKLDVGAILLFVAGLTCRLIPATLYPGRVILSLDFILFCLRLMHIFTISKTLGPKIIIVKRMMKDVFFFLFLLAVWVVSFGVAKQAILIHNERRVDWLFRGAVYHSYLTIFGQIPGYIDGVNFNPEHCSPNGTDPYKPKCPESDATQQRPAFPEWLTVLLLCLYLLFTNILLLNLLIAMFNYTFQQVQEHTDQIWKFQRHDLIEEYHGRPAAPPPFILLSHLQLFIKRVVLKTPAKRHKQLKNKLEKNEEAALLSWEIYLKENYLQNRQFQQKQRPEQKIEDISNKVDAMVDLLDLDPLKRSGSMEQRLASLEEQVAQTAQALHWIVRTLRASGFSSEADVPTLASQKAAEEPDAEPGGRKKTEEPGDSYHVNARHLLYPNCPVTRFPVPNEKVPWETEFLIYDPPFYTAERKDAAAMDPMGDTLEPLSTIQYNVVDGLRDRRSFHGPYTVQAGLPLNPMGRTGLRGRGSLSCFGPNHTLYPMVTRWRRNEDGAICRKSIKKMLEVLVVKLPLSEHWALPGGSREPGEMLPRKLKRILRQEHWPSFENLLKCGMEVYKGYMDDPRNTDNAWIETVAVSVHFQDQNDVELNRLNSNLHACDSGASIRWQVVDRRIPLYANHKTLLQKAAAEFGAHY
Chain of CRAC (Orai1/STIM1) (Q96D31 whole entry, species assumed): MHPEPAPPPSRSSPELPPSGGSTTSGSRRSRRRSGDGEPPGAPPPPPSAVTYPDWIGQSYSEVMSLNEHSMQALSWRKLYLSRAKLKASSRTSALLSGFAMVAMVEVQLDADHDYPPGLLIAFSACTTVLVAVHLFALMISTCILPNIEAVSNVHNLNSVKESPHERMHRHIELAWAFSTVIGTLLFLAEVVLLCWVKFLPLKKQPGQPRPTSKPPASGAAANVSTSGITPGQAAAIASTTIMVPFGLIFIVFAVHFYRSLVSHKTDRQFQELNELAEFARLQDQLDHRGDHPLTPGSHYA
Chain of CRAC (Orai1/STIM1) (Q13586 23-685 partner, species assumed): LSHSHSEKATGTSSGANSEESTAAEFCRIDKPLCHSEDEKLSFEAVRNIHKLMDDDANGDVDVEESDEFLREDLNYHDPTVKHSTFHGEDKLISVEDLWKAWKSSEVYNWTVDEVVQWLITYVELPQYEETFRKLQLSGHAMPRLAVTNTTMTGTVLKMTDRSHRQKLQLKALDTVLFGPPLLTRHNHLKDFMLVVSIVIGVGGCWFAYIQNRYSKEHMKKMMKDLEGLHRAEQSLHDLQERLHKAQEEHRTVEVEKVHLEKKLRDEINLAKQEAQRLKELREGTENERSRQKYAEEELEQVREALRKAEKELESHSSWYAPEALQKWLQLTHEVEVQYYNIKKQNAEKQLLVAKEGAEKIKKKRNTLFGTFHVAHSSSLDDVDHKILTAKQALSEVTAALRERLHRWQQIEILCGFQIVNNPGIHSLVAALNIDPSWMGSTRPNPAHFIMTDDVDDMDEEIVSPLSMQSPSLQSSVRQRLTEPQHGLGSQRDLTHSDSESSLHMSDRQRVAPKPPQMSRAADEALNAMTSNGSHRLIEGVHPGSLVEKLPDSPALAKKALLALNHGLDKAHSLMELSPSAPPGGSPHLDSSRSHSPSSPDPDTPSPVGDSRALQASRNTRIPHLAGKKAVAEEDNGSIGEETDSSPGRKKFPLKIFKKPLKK
Chain of endogenous TRPM4 (Q8TD43 whole entry): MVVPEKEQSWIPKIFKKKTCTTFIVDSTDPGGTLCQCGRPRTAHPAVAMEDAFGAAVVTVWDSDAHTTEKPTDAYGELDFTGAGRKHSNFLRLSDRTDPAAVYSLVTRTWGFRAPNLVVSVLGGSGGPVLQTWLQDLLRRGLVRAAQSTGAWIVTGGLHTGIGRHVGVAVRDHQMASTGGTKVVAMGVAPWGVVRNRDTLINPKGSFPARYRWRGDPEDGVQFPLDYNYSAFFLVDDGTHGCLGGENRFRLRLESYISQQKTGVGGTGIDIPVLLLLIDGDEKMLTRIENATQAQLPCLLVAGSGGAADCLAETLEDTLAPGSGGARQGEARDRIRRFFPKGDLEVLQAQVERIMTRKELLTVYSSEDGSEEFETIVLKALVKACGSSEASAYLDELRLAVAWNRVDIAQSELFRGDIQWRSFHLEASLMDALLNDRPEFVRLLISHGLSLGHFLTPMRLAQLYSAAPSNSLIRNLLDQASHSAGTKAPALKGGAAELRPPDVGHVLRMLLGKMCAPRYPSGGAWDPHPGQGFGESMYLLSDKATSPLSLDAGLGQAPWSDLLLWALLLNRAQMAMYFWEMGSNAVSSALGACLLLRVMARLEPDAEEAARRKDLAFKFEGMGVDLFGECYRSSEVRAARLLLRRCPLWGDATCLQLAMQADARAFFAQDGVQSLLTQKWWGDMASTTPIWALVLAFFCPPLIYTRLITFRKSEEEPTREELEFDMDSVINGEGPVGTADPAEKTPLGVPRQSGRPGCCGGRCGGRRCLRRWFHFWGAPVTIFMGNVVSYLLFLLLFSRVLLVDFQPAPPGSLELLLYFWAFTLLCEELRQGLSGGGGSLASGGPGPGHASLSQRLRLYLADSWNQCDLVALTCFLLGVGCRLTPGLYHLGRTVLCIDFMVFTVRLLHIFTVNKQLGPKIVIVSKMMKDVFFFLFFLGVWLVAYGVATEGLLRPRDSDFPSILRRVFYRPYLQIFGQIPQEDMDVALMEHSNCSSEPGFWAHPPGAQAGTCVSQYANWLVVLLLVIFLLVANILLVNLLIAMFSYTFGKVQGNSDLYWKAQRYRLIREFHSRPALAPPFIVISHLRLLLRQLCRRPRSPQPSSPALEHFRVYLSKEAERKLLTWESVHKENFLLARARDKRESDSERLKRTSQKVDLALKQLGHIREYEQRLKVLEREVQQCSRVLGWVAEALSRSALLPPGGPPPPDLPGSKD
Chain of TRPV1 (O35433 whole entry): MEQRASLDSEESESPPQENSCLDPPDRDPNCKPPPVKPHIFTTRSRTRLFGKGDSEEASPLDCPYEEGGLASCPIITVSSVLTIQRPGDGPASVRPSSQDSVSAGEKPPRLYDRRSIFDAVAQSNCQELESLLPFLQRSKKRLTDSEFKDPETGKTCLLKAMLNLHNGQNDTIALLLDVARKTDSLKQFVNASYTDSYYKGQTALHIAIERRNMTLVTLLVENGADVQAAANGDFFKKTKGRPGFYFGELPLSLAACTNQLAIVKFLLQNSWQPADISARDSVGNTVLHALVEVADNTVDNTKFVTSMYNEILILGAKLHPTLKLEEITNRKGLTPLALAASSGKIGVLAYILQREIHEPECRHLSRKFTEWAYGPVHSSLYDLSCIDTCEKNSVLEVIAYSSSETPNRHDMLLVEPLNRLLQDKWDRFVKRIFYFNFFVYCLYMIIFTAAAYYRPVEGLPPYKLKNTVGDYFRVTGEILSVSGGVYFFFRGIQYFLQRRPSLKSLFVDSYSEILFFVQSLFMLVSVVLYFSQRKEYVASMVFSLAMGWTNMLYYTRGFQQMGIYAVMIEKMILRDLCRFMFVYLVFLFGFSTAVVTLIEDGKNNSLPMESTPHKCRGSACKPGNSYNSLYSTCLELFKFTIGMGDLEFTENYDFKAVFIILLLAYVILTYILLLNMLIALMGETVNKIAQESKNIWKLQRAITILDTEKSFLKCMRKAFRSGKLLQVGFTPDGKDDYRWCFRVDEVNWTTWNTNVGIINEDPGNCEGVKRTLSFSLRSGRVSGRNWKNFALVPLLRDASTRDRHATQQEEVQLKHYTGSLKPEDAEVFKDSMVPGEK

With `O=c1[nH]c2ccccc2n1C1CCN(Cc2ccc(-c3nc4cc5[nH]cnc5cc4nc3-c3ccccc3)cc2)CC1` [Akt inhibitor VIII, 1,3-dihydro-1-(1-((4-(6-phenyl-1H-imidazo[4,5-g]quinoxalin-7-yl)phenyl)methyl)-4-piperidinyl)-2H-benzimidazol-2-one] the “Effect on TRPM2-mediated currents” value (human TRPM2; 200 nM, 60 min preincubation, 500 μM ADPR) was “failed to affect”, the “TRPM2 current amplitudes at fivefold higher concentration” value (human TRPM2; data not shown) was “comparable to control cells” and the “Effect on cell viability at fivefold higher concentration” value [1] was “affected cell viability”.
With `O=C1NCCc2c(OCCCCN3CCCCC3)cccc21` [DPQ, 3,4-dihydro-5-[4-(1-piperidinyl)butoxyl]-1(2H)-isoquinolinone] the “Effect on TRPM2-mediated currents (ADPR in pipet)” value (human TRPM2; PARP-1 inhibitors, 100 μM ADPR, first 60 min) was “did not affect”.
In the case of `COc1cc(/C=C/C(=O)CC(=O)/C=C/c2ccc(O)c(OC)c2)ccc1O` [curcumin], the “Concentration range blocking TRPM2 currents” value (TRPM2) is listed as “low nanomolar range”.
With `O=C(O)CC[C@@H](Cc1ccc(OCc2ccccc2)cc1)NC(=O)CCCCCCc1ccccc1` [sPLA2 inhibitor, 5-(4-benzyloxyphenyl)-4S-(7-phenylheptanoylamino)pentanoic acid] the “Effect on TRPM2-mediated currents” value (human TRPM2; 5 μM, 100 μM ADPR) was “lack of effect” and the “Cell death during a 1 h recording session” value ([1]; 5–10-fold higher concentrations, data not shown) was “significant cell death”.
For `CC(=O)O[C@H]1C[C@@H]2[C@@]3(C)CCCC(C)(C)[C@@H]3CC[C@@]2(C)[C@@H]2CC=C(C=O)[C@H](C=O)[C@@]12C` [scalaradial], the “Effect on TRPV1 current” value (TRPV1) was “does not inhibit; also recorded: failed to inhibit”, the “Effect on ADPR-induced currents” value (endogenous TRPM2; 0.5–2.0 μM) was “largely abolished” and the “Hill coefficient of INS-1 TRPM2 dose-response fit” value (endogenous TRPM2; −80 mV, 50 s) was 4. The “Effect on TRPM4 current” value (endogenous TRPM4) was “without affecting the current; also recorded: failed to inhibit”, the “Hill coefficient of TRPM7 concentration-response fit” value (mouse TRPM7) was 2 and the “Time cells appeared healthy with continual exposure” value (INS-1 cells; 500 nM and lower concentrations) was “at least 1 h”. The “Condition of INS-1 cells” value (INS-1 cells; 2 μM) was “rapidly deteriorated”, the “Incubation time to reach full potency (full onset) of TRPM2 inhibition” value (human TRPM2; 2 μM scalaradial) was ~ 20 min and the “Effect of acute application on TRPM2 currents” value (human TRPM2; 2 μM, acute application) was “did not significantly affect”. The “Hill coefficient of TRPM2 concentration-response fit” value (human TRPM2; 30–60 min incubation, −80 mV, 100 s) was 1.3, the “Time dependency of TRPM2 inhibition when added internally” value (human TRPM2; added to the cell internally, data not shown) was “not affected” and the “Time to recovery of TRPM2 currents after drug removal” value (human TRPM2; after 60 min incubation in 2 μM) was at most 5 min. For the same compound, the “Effect on CRAC currents” value (CRAC (Orai1/STIM1)) was “no significant inhibition; also recorded: did not significantly affect; also recorded: failed to inhibit”.
In the case of `COC[C@H]1OC(=O)c2coc3c2[C@@]1(C)C1=C(C3=O)[C@@H]2CCC(=O)[C@@]2(C)C[C@H]1OC(C)=O` [wortmannin], the “Effect on TRPM2-mediated currents” value (human TRPM2; 20 nM, 60 min preincubation, 500 μM ADPR) is reported as “failed to affect”, the “TRPM2 current amplitudes at fivefold higher concentration” value (human TRPM2; data not shown) is reported as “comparable to control cells” and the “Effect on cell viability at fivefold higher concentration” value ([1]; fivefold higher concentrations, cell rounding, granule formation, blebbing, data not shown) is reported as “affected cell viability”.
